According to ChEMBL document CHEMBL4007430, “Synthesis and Cytostatic and Antiviral Profiling of Thieno-Fused 7-Deazapurine Ribonucleosides” (J Med Chem, 2017):

Tests used:
[1] = test system: Hepatitis C virus; test: Anti-HCV activity against Hepatitis C virus genotype 1b infected in human Huh7 replicon cells after 96 hrs by luciferase reporter gene assay; format: functional, cell-based, Hepacivirus hominis; conditions: Huh-7, 96 h
[2] = test system: Hepatitis C virus; test: Anti-HCV activity against Hepatitis C virus genotype 2a infected in human Huh7 replicon cells after 96 hrs by luciferase reporter gene assay; format: functional, cell-based, Hepacivirus hominis; conditions: Huh-7, 96 h
[3] = test system: BJ; test: Cytotoxicity against human BJ cells assessed as cell growth inhibition after 72 hrs by MTS assay; format: cell-based
Outline: (§1)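 Cells were exposed to compound for 3 days, then stained with MTS as a quantitative metabolic read-out. IC50 is the concentration that inhibits cell growth by 50%.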

[4] = test system: MRC5; test: Cytotoxicity against human MRC5 cells assessed as cell growth inhibition after 72 hrs by MTS assay; format: cell-based; conditions: MRC5, 72 h; outline: as §1
[5] = Cytotoxicity against mrp-1/mdr-1 overexpressing human CEM-DNR-bulk cells assessed as cell growth inhibition after 72 hrs by MTS assay; format: functional, cell-based
Outline: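 Cells were exposed to compound for 3 days, then stained with MTS as a quantitative metabolic read-out.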

[6] = test system: HCT-116; test: Cytotoxicity against human HCT116 cells assessed as cell growth inhibition after 72 hrs by MTS assay; format: functional, cell-based; conditions: HCT-116, 72 h; outline: as §1
[7] = test system: HCT-116; test: Cytotoxicity against p53 deficient human HCT116 cells assessed as cell growth inhibition after 72 hrs by MTS assay; format: functional, cell-based; conditions: HCT-116, 72 h; outline: as §1
[8] = test system: K562; test: Cytotoxicity against human K562 cells assessed as cell growth inhibition after 72 hrs by MTS assay; format: functional, cell-based; conditions: K562, 72 h; outline: as §1
[9] = Cytotoxicity against human K562-TAX cells assessed as cell growth inhibition after 72 hrs by MTS assay; format: functional, cell-based; outline: as §1
[10] = test system: U2OS; test: Cytotoxicity against human U2OS cells assessed as cell growth inhibition after 72 hrs by MTS assay; format: functional, cell-based
[11] = test system: HL-60; test: Cytotoxicity against human HL60 cells assessed as reduction in cell viability after 72 hrs by XTT assay; format: functional, cell-based; conditions: HL-60, 72 h
Outline: (§2)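 Cells were incubated with compound for 3 days. Viability was then measured with the XTT tetrazolium assay.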

[12] = test system: HepG2; test: Cytotoxicity against human HepG2 cells assessed as reduction in cell viability after 72 hrs by XTT assay; format: functional, cell-based; conditions: HepG2, 72 h; outline: as §2
[13] = test system: HeLa S3; test: Cytotoxicity against human HeLaS3 cells assessed as reduction in cell viability after 72 hrs by XTT assay; format: functional, cell-based; conditions: HeLa S3, 72 h; outline: as §2
[14] = test system: A549; test: Cytotoxicity against human A549 cells assessed as cell growth inhibition after 72 hrs by MTS assay; format: functional, cell-based; conditions: A549, 72 h; outline: as §1
[15] = test system: CCRF-CEM; test: Induction of apoptosis in human CCRF-CEM cells assessed as accumulation at subG1 phase at IC50 after 24 hrs by propidium iodide staining-based flow cytometric analysis (reference value: 2.32%); format: functional
[16] = test system: CCRF-CEM; test: Induction of apoptosis in human CCRF-CEM cells assessed as accumulation at subG1 phase at 5 times IC50 after 24 hrs by propidium iodide staining-based flow cytometric analysis (reference value: 2.32%); format: functional
[17] = test system: CCRF-CEM; test: Cell cycle arrest in human CCRF-CEM cells assessed as accumulation at G0/G1 phase at IC50 after 24 hrs by propidium iodide staining-based flow cytometric analysis (reference value: 41.11%); format: functional
[18] = test system: CCRF-CEM; test: Cell cycle arrest in human CCRF-CEM cells assessed as accumulation at G0/G1 phase at 5 times IC50 after 24 hrs by propidium iodide staining-based flow cytometric analysis (reference value: 41.11%); format: functional
[19] = test system: CCRF-CEM; test: Cell cycle arrest in human CCRF-CEM cells assessed as accumulation at S phase at IC50 after 24 hrs by propidium iodide staining-based flow cytometric analysis (reference value: 44.20%); format: functional
[20] = test system: CCRF-CEM; test: Cell cycle arrest in human CCRF-CEM cells assessed as accumulation at S phase at 5 times IC50 after 24 hrs by propidium iodide staining-based flow cytometric analysis (reference value: 44.20%); format: functional
[21] = test system: CCRF-CEM; test: Cell cycle arrest in human CCRF-CEM cells assessed as accumulation at G2/M phase at IC50 after 24 hrs by propidium iodide staining-based flow cytometric analysis (reference value: 14.70%); format: functional
[22] = test system: CCRF-CEM; test: Cell cycle arrest in human CCRF-CEM cells assessed as accumulation at G2/M phase at 5 times IC50 after 24 hrs by propidium iodide staining-based flow cytometric analysis (reference value: 14.70%); format: functional
[23] = test system: CCRF-CEM; test: Inhibition of mitosis in human CCRF-CEM cells assessed as pH3Ser10 positive cells at IC50 after 24 hrs by flow cytometric analysis (reference value: 1.74%); format: functional
[24] = test system: CCRF-CEM; test: Inhibition of mitosis in human CCRF-CEM cells assessed as pH3Ser10 positive cells at 5 times IC50 after 24 hrs by flow cytometric analysis (reference value: 1.74%); format: functional
[25] = test system: CCRF-CEM; test: Inhibition of mitosis in human CCRF-CEM cells assessed as pH3Ser10 positive cells after 24 hrs by flow cytometric analysis; format: functional, cell-based
[26] = test system: CCRF-CEM; test: Inhibition of DNA synthesis in human CCRF-CEM cells assessed as decrease in BrdU incorporation by measuring synthesized DNA levels at IC50 after 24 hrs by propidium iodide staining-based flow cytometric analysis (reference value: 52.66%); format: functional
[27] = test system: CCRF-CEM; test: Inhibition of DNA synthesis in human CCRF-CEM cells assessed as decrease in BrdU incorporation by measuring synthesized DNA levels at 5 times IC50 after 24 hrs by propidium iodide staining-based flow cytometric analysis (reference value: 52.66%); format: functional
[28] = test system: CCRF-CEM; test: Inhibition of RNA synthesis in human CCRF-CEM cells assessed as decrease in BrU incorporation by measuring synthesized RNA levels at IC50 after 24 hrs by propidium iodide staining-based flow cytometric method (reference value: 53.09%); format: functional
[29] = test system: CCRF-CEM; test: Inhibition of RNA synthesis in human CCRF-CEM cells assessed as decrease in BrU incorporation by measuring synthesized RNA levels at 5 times IC50 after 24 hrs by propidium iodide staining-based flow cytometric method (reference value: 53.09%); format: functional
[30] = Drug level in human BJ cells at 1 umol/L measured per 5 x 10^5 cells after 1 hr by UPLC-MS/MS analysis; format: ADME, cell-based; conditions: 1 µM
[31] = Drug level in human HCT116 cells at 1 umol/L measured per 5 x 10^5 cells after 1 hr by UPLC-MS/MS analysis; format: ADME, cell-based; conditions: hct-116, 1 h, 1 µM
[32] = Drug level in human BJ cells at 1 umol/L measured per 5 x 10^5 cells after 3 hrs by UPLC-MS/MS analysis; format: ADME, cell-based; conditions: 1 µM
[33] = Drug level in human HCT116 cells at 1 umol/L measured per 5 x 10^5 cells after 3 hrs by UPLC-MS/MS analysis; format: ADME, cell-based; conditions: hct-116, 3 h, 1 µM
[34] = Drug level in human BJ cells at 10 umol/L measured per 5 x 10^5 cells after 1 hr by UPLC-MS/MS analysis; format: ADME, cell-based; conditions: 10 µM
[35] = Drug level in human HCT116 cells at 10 umol/L measured per 5 x 10^5 cells after 1 hr by UPLC-MS/MS analysis; format: ADME, cell-based; conditions: hct-116, 1 h, 10 µM
[36] = Drug level in human BJ cells at 10 umol/L measured per 5 x 10^5 cells after 3 hrs by UPLC-MS/MS analysis; format: ADME, cell-based; conditions: 10 µM
[37] = Drug level in human HCT116 cells at 10 umol/L measured per 5 x 10^5 cells after 3 hrs by UPLC-MS/MS analysis; format: ADME, cell-based; conditions: hct-116, 3 h, 10 µM
[38] = Cytotoxicity against human HuH7 cells; format: cell-based, Huh-7
[39] = test system: CCRF-CEM; test: Cytotoxicity against human CCRF-CEM cells assessed as cell growth inhibition after 72 hrs by MTS assay

With `CSc1ncnc2c1c1sccc1n2[C@@H]1O[C@H](CO)[C@@H](O)[C@H]1O` as the compound, how does the EC50 [1] read?
Its EC50 is 0.47 µM.

And the EC50 [2]?
Its EC50 is 0.34 µM.

What about the IC50 [3] of the same compound?
Its IC50 is 1.25 µM.

What about the IC50 [4] of the same compound?
Its IC50 is 9.01 µM.

What about the IC50 [5] of the same compound?
Its IC50 is 1.46 µM.

And the IC50 [6]?
Its IC50 is 0.05 µM.

And the IC50 [7]?
Its IC50 is 0.09 µM.

And the IC50 [8]?
Its IC50 is 0.35 µM.

And the IC50 [9]?
Its IC50 is 2.2 µM.

What about the IC50 [10] of the same compound?
The IC50 was 0.46 µM.

And the IC50 [11]?
The IC50 was 0.51 µM.

And the IC50 [12]?
Its IC50 is 0.36 µM.

And the IC50 [13]?
The IC50 was 0.72 µM.

What about the IC50 [14] of the same compound?
Its IC50 is 0.66 µM.

What about the Activity [15] of the same compound?
The Activity was 10.83%.

And the Activity [16]?
The Activity was 18.15%.

And the Activity [17]?
The Activity was 44.14%.

And the Activity [18]?
The Activity was 41.28%.

And the Activity [19]?
Its Activity is 34.12%.

What about the Activity [20] of the same compound?
The Activity was 38.11%.

And the Activity [21]?
The Activity was 21.65%.

What about the Activity [22] of the same compound?
The Activity was 20.61%.

And the “pH3Ser10+ cells (%)” value [23]?
The value was 1.92%.

What about the “pH3Ser10+ cells (%)” value [24] of the same compound?
Its value is 1.03%.

What about the Activity [25] of the same compound?
Its Activity is “Dose-dependent effect”.

What about the “BrdU+ cells (%)” value [26] of the same compound?
Its value is 51.67%.

What about the “BrdU+ cells (%)” value [27] of the same compound?
The value was 51.49%.

And the “BrU+ cells (%)” value [28]?
The value was 1.46%.

And the “BrU+ cells (%)” value [29]?
The value was 0.16%.

And the Drug uptake [30]?
Its Drug uptake is 711.7 pmol.

What about the Drug uptake [31] of the same compound?
Its Drug uptake is 105.4 pmol.

What about the Drug uptake [32] of the same compound?
The Drug uptake was 1750.5 pmol.

What about the Drug uptake [33] of the same compound?
The Drug uptake was 602.8 pmol.

And the Drug uptake [34]?
The Drug uptake was 2298.3 pmol.

And the Drug uptake [35]?
Its Drug uptake is 525.5 pmol.

What about the Drug uptake [36] of the same compound?
The Drug uptake was 3161.5 pmol.

What about the Drug uptake [37] of the same compound?
Its Drug uptake is 1299 pmol.

And the CC50 [38]?
The CC50 was over 44.4 µM.

And the IC50 [39]?
Its IC50 is 0.027 µM.
